According to ChEMBL document CHEMBL1821673, “Development of β-amino alcohol derivatives that inhibit Toll-like receptor 4 mediated inflammatory response as potential antiseptics” (J Med Chem, 2011):
Active and inactive are the calls of the source. No cut-off for these calls is given here.

Tests used:
[1] = biological target: T1, Toll-like receptor 4 (Mus musculus, UniProt Q9QUK6); assay: Inhibition of LPS-induced TLR4 activation in mouse RAW264.7 cells assessed as reduction in NO production after 18 to 24 hrs; assay type: cell-based
T1 sequence (Q9QUK6 whole entry): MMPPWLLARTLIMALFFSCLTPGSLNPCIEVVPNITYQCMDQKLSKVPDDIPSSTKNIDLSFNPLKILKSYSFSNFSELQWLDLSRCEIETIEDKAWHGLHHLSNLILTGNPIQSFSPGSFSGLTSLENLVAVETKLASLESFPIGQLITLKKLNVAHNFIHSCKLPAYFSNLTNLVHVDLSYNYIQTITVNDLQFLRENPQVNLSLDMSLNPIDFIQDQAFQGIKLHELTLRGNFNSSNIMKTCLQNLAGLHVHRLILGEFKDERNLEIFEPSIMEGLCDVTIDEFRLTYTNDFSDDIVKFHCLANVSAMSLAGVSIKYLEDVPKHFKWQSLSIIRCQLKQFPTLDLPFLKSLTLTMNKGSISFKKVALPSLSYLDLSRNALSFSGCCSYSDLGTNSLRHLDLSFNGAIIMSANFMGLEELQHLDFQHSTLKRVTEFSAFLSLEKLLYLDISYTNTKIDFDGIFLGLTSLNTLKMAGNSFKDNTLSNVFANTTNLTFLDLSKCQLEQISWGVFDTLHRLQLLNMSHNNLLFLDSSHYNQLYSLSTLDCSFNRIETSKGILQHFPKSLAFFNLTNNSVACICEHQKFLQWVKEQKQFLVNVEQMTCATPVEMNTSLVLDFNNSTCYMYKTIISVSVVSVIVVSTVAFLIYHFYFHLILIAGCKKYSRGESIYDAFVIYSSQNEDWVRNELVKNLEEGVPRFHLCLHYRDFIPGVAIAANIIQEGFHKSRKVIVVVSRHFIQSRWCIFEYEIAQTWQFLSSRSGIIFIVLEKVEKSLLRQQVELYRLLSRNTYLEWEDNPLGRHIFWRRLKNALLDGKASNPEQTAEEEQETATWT
In short: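 RAW264.7 cells, 100,000 per well, grown 24 h in RPMI with 10% FBS, then switched to unsupplemented RPMI. LPS and compound added together, 18–24 h at 37 °C. Medium nitrite measured with 2,3-diaminonaphthalene (ex 365/em 450 nm) against a nitrite standard curve. Quadruplicate; IC50 by a modified Kou-type method.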

[2] = biological target: T2, Toll-like receptor 4 (Homo sapiens, UniProt O00206); assay: Inhibition of LPS-induced TLR4 activation in human whole blood assessed as inhibition of TNFalpha release preincubated for 5 to 10 mins
T2 sequence (O00206 whole entry): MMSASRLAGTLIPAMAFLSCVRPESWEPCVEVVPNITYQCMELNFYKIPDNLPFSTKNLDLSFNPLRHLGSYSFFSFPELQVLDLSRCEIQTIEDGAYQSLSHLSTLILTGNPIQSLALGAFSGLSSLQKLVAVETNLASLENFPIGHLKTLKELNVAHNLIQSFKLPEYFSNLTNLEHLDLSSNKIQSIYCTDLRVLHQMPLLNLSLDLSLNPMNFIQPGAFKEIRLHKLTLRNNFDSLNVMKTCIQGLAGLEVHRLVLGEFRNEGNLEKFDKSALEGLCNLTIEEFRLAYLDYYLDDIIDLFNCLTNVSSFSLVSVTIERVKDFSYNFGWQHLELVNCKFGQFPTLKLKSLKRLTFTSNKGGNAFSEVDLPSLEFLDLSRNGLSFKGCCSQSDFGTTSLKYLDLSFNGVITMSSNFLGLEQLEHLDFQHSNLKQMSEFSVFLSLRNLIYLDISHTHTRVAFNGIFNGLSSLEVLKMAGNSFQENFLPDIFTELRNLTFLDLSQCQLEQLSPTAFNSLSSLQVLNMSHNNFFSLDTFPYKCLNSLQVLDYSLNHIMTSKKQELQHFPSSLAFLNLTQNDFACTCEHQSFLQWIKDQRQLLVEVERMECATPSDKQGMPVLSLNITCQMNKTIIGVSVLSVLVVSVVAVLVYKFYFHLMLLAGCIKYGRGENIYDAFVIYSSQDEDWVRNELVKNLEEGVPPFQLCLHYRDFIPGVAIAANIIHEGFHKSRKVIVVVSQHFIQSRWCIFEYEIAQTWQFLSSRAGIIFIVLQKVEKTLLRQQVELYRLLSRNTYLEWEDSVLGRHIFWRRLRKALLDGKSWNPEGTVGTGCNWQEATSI
In short: (§1)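 Fresh human blood anticoagulated with lepirudin, preincubated with compound 5–10 min at 37 °C, then stimulated with 100 ng/mL ultrapure E. coli 0111:B4 LPS, rotating 2 h at 37 °C. Stopped with EDTA 10 mM final; plasma TNF-α, IL-8 and IL-6 measured by singleplex Bio-plex, expressed as % of LPS without inhibitor. n = 3 or 9, paired two-sided t-test.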

[3] = biological target: T2, Toll-like receptor 4; assay: Inhibition of LPS-induced TLR4 activation in human whole blood assessed as inhibition of TNFalpha release at 250 uM preincubated for 5 to 10 mins; in short: as §1
[4] = biological target: T2, Toll-like receptor 4; assay: Inhibition of LPS-induced TLR4 activation in human whole blood assessed as inhibition of IL-8 release at 500 uM preincubated for 5 to 10 mins; in short: as §1
[5] = biological target: T2, Toll-like receptor 4; assay: Inhibition of LPS-induced TLR4 activation in human whole blood assessed as inhibition of TNFalpha release at 500 uM preincubated for 5 to 10 mins; in short: as §1
[6] = biological target: T2, Toll-like receptor 4; assay: Inhibition of LPS-induced TLR4 activation in human whole blood assessed as inhibition of IL-6 release at 500 uM preincubated for 5 to 10 mins; in short: as §1
[7] = biological target: T2, Toll-like receptor 4; assay: Inhibition of LPS-induced TLR4 activation in human whole blood assessed as reduction in plasma TNFalpha level at 250 uM preincubated for 5 to 10 mins; in short: as §1
[8] = biological target: T2, Toll-like receptor 4; assay: Inhibition of LPS-induced TLR4 activation in human whole blood assessed as reduction in plasma IL-6 level at 250 uM preincubated for 5 to 10 mins; in short: as §1
[9] = Octanol/water distribution coefficient, log D of the compound at pH 7.4; assay type: physicochemical
In short: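 Octanol/water distribution measured at pH 7.4.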

[10] = test system: MDCK; assay: Permeability across apical to basolateral side of MDCK cells expressing MDR1 at 5 uM; assay type: ADME, cell-based, Canis lupus familiaris; conditions: dog
In short: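 MDR1-MDCK monolayer; transport measured in apical-to-basolateral and basolateral-to-apical directions at 5 µM.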

[11] = test system: Liver; assay: Intrinsic clearance in human liver S9 fractions at 1 uM after 60 mins by LC-MS/MS analysis; assay type: ADME, subcellular, S9 fraction; conditions: s9, 1 h
In short: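 1 µM in <0.25% DMSO, 37 °C, pooled rat or human S9 at 1 mg/mL, with 1 mM each of NADPH, UDPGA, PAPS and GSH. Sampled at 0, 10, 20, 30 and 60 min; peak-area ratio to internal standard by LC-MS/MS without a standard curve. CLint = k/P.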

[12] = biological target: Cytochrome P450 2C9 (Homo sapiens, UniProt P11712); assay: Inhibition of CYP2C9 in human liver microsomes using diclofenac as probe; assay type: ADME, Microsome
Cytochrome P450 2C9, sequence (P11712 whole entry): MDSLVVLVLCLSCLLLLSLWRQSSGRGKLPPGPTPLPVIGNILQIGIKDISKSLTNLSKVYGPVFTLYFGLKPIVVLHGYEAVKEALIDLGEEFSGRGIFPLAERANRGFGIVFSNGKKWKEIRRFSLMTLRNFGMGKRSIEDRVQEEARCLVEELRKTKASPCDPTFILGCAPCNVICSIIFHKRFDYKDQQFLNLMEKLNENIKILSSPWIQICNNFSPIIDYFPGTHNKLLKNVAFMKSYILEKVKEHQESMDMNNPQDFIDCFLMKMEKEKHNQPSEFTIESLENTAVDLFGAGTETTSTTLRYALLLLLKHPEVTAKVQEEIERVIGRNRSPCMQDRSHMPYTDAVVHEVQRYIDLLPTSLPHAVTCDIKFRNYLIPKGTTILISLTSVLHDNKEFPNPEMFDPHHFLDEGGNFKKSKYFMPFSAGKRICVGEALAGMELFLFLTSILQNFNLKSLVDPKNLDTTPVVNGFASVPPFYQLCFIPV

[13] = biological target: Cytochrome P450 2C19 (Homo sapiens, UniProt P33261); assay: Inhibition of CYP2C19 in human liver microsomes using S-mephenytoin as probe; assay type: ADME, Microsome
[14] = biological target: Cytochrome P450 2D6 (Homo sapiens, UniProt P10635); assay: Inhibition of CYP2D6 in human liver microsomes using bufuralol as probe; assay type: ADME, Microsome
Cytochrome P450 2D6, sequence (P10635 whole entry, the tested form may be a part): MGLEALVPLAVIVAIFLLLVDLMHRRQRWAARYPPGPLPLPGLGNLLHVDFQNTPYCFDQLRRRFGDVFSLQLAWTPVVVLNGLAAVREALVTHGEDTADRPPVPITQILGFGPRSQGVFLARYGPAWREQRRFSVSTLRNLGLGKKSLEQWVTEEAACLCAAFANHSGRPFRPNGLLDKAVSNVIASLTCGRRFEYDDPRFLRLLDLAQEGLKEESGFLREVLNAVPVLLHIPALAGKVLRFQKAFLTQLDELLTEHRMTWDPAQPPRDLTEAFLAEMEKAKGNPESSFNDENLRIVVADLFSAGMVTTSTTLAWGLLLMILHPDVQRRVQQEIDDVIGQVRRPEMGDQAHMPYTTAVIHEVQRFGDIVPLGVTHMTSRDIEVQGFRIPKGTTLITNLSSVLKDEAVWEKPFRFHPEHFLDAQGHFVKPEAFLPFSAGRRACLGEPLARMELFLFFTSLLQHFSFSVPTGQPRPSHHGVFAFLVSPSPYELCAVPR

[15] = biological target: RAC-alpha serine/threonine-protein kinase (Homo sapiens) (UniProt P31749); assay: Inhibition of AKT1 at 28 uM by luciferase fragment complementation assay
RAC-alpha serine/threonine-protein kinase (Homo sapiens), sequence (P31749 whole entry, the tested form may be a part): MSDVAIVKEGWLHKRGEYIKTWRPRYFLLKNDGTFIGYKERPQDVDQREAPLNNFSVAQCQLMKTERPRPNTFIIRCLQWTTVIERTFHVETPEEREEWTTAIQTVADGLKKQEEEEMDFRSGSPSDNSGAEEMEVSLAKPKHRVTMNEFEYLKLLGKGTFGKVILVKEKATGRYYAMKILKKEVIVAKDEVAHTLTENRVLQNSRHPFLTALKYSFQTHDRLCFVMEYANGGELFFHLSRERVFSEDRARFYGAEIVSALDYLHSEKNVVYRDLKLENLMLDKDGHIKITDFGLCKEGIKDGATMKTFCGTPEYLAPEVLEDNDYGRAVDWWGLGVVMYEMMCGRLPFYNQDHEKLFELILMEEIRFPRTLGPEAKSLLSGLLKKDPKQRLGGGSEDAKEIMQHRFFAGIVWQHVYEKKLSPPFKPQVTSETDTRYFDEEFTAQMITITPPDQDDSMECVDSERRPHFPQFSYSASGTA

[16] = biological target: Discoidin domain-containing receptor 2 (Homo sapiens) (UniProt Q16832); assay: Inhibition of DDR2 at 28 uM by luciferase fragment complementation assay
Discoidin domain-containing receptor 2 (Homo sapiens), sequence (Q16832 whole entry, the tested form may be a part): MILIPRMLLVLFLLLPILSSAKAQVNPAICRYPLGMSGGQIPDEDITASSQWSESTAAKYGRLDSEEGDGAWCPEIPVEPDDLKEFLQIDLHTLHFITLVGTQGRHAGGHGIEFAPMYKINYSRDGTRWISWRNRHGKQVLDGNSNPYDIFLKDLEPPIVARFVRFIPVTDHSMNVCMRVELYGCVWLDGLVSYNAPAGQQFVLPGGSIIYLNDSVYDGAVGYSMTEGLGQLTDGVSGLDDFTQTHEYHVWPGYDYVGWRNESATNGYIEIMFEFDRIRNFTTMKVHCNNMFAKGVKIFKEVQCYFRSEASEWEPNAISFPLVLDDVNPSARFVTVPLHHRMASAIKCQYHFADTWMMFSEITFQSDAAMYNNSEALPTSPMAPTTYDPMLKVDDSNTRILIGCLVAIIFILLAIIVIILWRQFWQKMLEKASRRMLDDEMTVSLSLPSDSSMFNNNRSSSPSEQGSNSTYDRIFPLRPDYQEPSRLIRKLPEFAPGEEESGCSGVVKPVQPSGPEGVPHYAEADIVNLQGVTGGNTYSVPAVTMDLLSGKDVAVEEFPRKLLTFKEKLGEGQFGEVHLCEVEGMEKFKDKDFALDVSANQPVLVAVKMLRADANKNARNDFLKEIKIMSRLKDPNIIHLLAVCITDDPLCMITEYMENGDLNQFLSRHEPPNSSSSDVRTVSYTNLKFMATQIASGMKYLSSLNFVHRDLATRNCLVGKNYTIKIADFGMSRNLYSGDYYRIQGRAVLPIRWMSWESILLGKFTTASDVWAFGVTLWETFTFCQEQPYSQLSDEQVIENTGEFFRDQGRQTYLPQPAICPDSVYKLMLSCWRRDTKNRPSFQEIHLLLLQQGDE

[17] = biological target: Glycogen synthase kinase-3 alpha (Homo sapiens) (UniProt P49840); assay: Inhibition of GSK3alpha at 28 uM by luciferase fragment complementation assay
Glycogen synthase kinase-3 alpha (Homo sapiens), sequence (P49840 2-483 limits assumed): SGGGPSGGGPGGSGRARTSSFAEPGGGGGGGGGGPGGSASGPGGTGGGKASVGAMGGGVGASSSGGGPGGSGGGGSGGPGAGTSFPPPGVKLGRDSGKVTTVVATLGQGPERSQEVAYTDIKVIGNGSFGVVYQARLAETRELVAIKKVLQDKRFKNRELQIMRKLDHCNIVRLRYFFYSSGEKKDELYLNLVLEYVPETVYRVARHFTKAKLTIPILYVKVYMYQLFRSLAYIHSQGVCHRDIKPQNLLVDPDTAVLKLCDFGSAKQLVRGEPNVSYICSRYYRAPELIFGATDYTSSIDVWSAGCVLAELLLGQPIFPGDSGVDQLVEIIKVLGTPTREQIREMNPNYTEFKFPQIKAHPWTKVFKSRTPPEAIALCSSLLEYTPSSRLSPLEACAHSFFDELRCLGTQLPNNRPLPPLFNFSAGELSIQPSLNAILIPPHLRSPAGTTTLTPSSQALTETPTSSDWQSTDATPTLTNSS

[18] = biological target: Mitogen-activated protein kinase 1 (Homo sapiens) (UniProt P28482); assay: Inhibition of MAPK1 at 28 uM by luciferase fragment complementation assay
Mitogen-activated protein kinase 1 (Homo sapiens), sequence (P28482 whole entry, the tested form may be a part): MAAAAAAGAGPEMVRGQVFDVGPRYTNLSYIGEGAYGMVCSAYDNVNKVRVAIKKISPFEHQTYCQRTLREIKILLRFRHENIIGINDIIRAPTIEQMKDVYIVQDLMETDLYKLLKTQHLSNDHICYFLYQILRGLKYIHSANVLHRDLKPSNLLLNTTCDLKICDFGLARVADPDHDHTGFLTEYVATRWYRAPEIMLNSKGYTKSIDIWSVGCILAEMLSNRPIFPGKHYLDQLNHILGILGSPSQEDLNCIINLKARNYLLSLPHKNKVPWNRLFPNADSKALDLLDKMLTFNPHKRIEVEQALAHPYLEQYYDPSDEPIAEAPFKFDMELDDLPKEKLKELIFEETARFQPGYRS

[19] = biological target: Hepatocyte growth factor receptor (Homo sapiens) (UniProt P08581); assay: Inhibition of MET at 28 uM by luciferase fragment complementation assay
[20] = biological target: Serine/threonine-protein kinase pim-1 (Homo sapiens) (UniProt P11309); assay: Inhibition of PIM1 at 28 uM by luciferase fragment complementation assay
Serine/threonine-protein kinase pim-1 (Homo sapiens), sequence (P11309 whole entry, looked up, the tested form may be a part): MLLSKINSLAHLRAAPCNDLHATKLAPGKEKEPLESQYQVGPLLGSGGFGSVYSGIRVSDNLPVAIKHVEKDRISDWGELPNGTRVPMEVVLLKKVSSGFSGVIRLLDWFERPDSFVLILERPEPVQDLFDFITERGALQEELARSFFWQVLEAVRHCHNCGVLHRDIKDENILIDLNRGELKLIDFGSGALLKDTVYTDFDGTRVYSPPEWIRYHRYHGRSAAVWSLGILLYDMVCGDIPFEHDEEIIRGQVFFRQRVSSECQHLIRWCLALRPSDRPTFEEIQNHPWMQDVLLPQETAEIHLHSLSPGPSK

[21] = biological target: Protein kinase C gamma type (Homo sapiens) (UniProt P05129); assay: Inhibition of PKCgamma at 28 uM by luciferase fragment complementation assay
[22] = biological target: Serine/threonine-protein kinase PLK4 (Homo sapiens) (UniProt O00444); assay: Inhibition of PLK4 at 28 uM by luciferase fragment complementation assay
[23] = test system: Blood; assay: Cytotoxicity against human whole blood assessed as hemolysis at 1 mM; assay type: tissue-based; conditions: 1000 µM
In short: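 Human whole blood anticoagulated with lepirudin, exposed to compound at up to 1 mM; hemolysis checked.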

CCOc1ccc(OCC(O)CN(C)Cc2c(C)nn(Cc3ccccc3Cl)c2C)cc1 (racemic)
IC50 [1]: 27.8 µM
IC50 [2]: 316 µM
inhibition [2]: Dose-dependent effect
inhibition [3]: Active
inhibition [4]: Active
inhibition [5]: Active
inhibition [6]: Active
inhibition [7]: 43%
inhibition [8]: 50%
logD [9]: 3.36
permeability [10]: permeable
CL [11]: 300 µL/min/mg
IC50 [12]: 43 µM
IC50 [13]: 20 µM
IC50 [14]: 32 µM
inhibition [15]: ≤ 27%
inhibition [16]: ≤ 27%
inhibition [17]: ≤ 27%
inhibition [18]: ≤ 27%
inhibition [19]: ≤ 27%
inhibition [20]: ≤ 27%
inhibition [21]: ≤ 27%
inhibition [22]: ≤ 27%
Activity [23]: Non-toxic
